Measurements: ChEMBL document CHEMBL2434867, “Synthesis and antioxidant activity of novel Mannich base of 1,3,4-oxadiazole derivatives possessing 1,4-benzodioxan” (Bioorg Med Chem, 2013)
Calls of active or inactive are those of the source. No cut-off for these calls is given here.

Key:
Type in all cases: functional
[1] = Antioxidant activity assessed as ABTS radical scavenging activity after 6 mins
[2] = test system: Radical scavenging activity; experiment: Antioxidant activity assessed as DPPH free radical scavenging activity after 30 mins by spectrophotometric analysis
Procedure, shortened: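 Serial dilutions of compound (100 to 3.125 µg/mL) mixed 1:1 with 0.2 mmol/L DPPH in ethanol; ethanol blank, BHT control. A515 read after 0.5 h at 25 °C; IC50 = concentration giving 50% DPPH scavenging; three replicates, mean ± SD.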

[3] = Antioxidant activity assessed as ferric ion reducing activity using ferric-TPTZ by measuring concentration of compound with antioxidant capacity equivalent to ferrous sulfate at 0.5 mmol/L by FRAP assay
[4] = test system: Liver; experiment: Antioxidant activity in KM mouse liver microsomes assessed as inhibition of lipid peroxidation after 60 mins; conditions: for inhibition: Microsome; for IC50: 1 h
Procedure, shortened: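 Liver microsomes from adult male KM mice (8–12 weeks), protein by Bradford, used at 0.67 mg protein/mL with compounds at varying concentrations, 10 mM FeSO₄ and 0.1 mM ascorbic acid in 0.2 M potassium phosphate pH 7.4; 37 °C, 60 min. Stopped with 20% TCA plus 0.67% TBA, heated 100 °C 15 min, centrifuged; MDA-TBA read at 535 nm.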

[5] = Antioxidant activity against AAPH-induced DNA breakage in Escherichia coli pBR322 at 100 uM after 1 hr using ethidium bromide staining by agarose gel electrophoresis analysis
Procedure, shortened: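 Plasmid pBR322 DNA (4 µg/mL final) exposed to AAPH (4 mM final) in phosphate buffer (8.1 mM Na₂HPO₄, 1.9 mM NaH₂PO₄, 10.0 mM EDTA), 25 µL total; samples and Trolox standard added at 100 µM in DMSO; 37 °C, 1 h. Strand breakage resolved on 1% agarose gel in Tris-acetate-EDTA, 60 V, 100 min.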

| SMILES | IC50 [1] | IC50 [2] | IC50 [4] | Activity [3] | inhibition [4] | Activity [5] |
| --- | --- | --- | --- | --- | --- | --- |
| S=c1oc(-c2ccc3c(c2)OCCO3)nn1CNc1ccc(Cl)cc1 | 7.27 µM | 31.3 µM |  | 584 µM |  |  |
| S=c1oc(-c2ccc3c(c2)OCCO3)nn1CNc1ccc(Br)cc1 | 14.7 µM | 71.3 µM |  | 531 µM |  |  |
| S=c1oc(-c2ccc3c(c2)OCCO3)nn1CNc1cccc(Cl)c1 | 6.22 µM | 22.8 µM |  | 846 µM |  |  |
| S=c1[nH]nc(-c2ccc3c(c2)OCCO3)o1 | 10.6 µM | 63.9 µM |  | 612 µM |  |  |
| S=c1oc(-c2ccc3c(c2)OCCO3)nn1CNc1ccccc1 | 5.14 µM | 32.6 µM |  | 735 µM | Active | Active |
| Cc1cc(C(C)(C)C)c(O)c(C(C)(C)C)c1 [BUTYLATED HYDROXYTOLUENE] | 7.57 µM | 43.8 µM |  | 546 µM |  |  |
| Fc1ccc(NCn2nc(-c3ccc4c(c3)OCCO4)oc2=S)cc1 | 6.48 µM | 29.3 µM |  | 300 µM |  |  |
| O=[N+]([O-])c1ccc(NCn2nc(-c3ccc4c(c3)OCCO4)oc2=S)cc1 | 9.95 µM | 47.8 µM |  | > 1000 µM |  |  |
| COc1ccccc1NCn1nc(-c2ccc3c(c2)OCCO3)oc1=S | 6.3 µM | 28.6 µM |  | 335 µM |  |  |
| S=c1oc(-c2ccc3c(c2)OCCO3)nn1CNc1cc(Cl)ccc1Cl | 5.42 µM | 35.1 µM |  | 899 µM |  |  |
| Fc1cccc(NCn2nc(-c3ccc4c(c3)OCCO4)oc2=S)c1 | 6.62 µM | 35.6 µM |  | 398 µM |  |  |
| S=c1oc(-c2ccc3c(c2)OCCO3)nn1CNc1ccc(Br)cc1Br | 6.41 µM | 35.9 µM |  | > 1000 µM |  |  |
| S=c1oc(-c2ccc3c(c2)OCCO3)nn1CNc1ccc(Cl)cc1Cl | 8.71 µM | 43.5 µM |  | 593 µM |  |  |
| S=c1oc(-c2ccc3c(c2)OCCO3)nn1CNC1CCCCC1 | 18.4 µM | 94.4 µM |  | > 1000 µM |  |  |
| S=c1oc(-c2ccc3c(c2)OCCO3)nn1CNc1ccccc1Cl | 7.23 µM | 30.5 µM |  | 532 µM |  |  |
| O=[N+]([O-])c1ccccc1NCn1nc(-c2ccc3c(c2)OCCO3)oc1=S | 10.9 µM | 47.8 µM |  | > 1000 µM | Active | Active |
| FC(F)(F)c1ccccc1NCn1nc(-c2ccc3c(c2)OCCO3)oc1=S | 9.22 µM | 68.3 µM |  | > 1000 µM |  |  |
| S=c1oc(-c2ccc3c(c2)OCCO3)nn1CNc1ccccc1Br | 12.7 µM | 36.1 µM |  | 440 µM |  |  |
| O=[N+]([O-])c1cccc(NCn2nc(-c3ccc4c(c3)OCCO4)oc2=S)c1 | 8.87 µM | 38.3 µM |  | > 1000 µM | Active | Active |
| FC(F)(F)c1cc(NCn2nc(-c3ccc4c(c3)OCCO4)oc2=S)cc(C(F)(F)F)c1 | 9.32 µM | 89.3 µM |  | > 1000 µM |  |  |
| COc1ccc(NCn2nc(-c3ccc4c(c3)OCCO4)oc2=S)cc1 | 5.83 µM | 31.8 µM |  | 493 µM |  |  |
| CCOc1ccccc1NCn1nc(-c2ccc3c(c2)OCCO3)oc1=S | 5.28 µM | 22.4 µM |  | 422 µM |  |  |
| FC(F)(F)c1cccc(NCn2nc(-c3ccc4c(c3)OCCO4)oc2=S)c1 | 7.62 µM | 35.5 µM |  | > 1000 µM |  |  |
| O=[N+]([O-])c1ccc(NCn2nc(-c3ccc4c(c3)OCCO4)oc2=S)c(Cl)c1 | 8.66 µM | 83.4 µM |  | > 1000 µM | Active | Active |

More lines, in order of falling IC50 [1], values ahead:

| IC50 [1] | IC50 [2] | IC50 [4] | SMILES | Activity [3] | inhibition [4] | Activity [5] |
| --- | --- | --- | --- | --- | --- | --- |
| 22.9 µM | 108 µM |  | CCCCCCCCCCCCCCCCNCn1nc(-c2ccc3c(c2)OCCO3)oc1=S | > 1000 µM |  |  |
| 13.8 µM | 87.4 µM |  | COC(=O)c1ccc2c(c1)OCCO2 | > 1000 µM |  |  |
| 10.9 µM | 89.8 µM |  | S=c1[nH]nc(-c2ccccc2)o1 | > 1000 µM |  |  |
| 10.8 µM | 51 µM |  | S=c1oc(-c2ccc3c(c2)OCCO3)nn1CNc1cccc(Br)c1 | > 1000 µM |  |  |
| 6.84 µM | 36.2 µM |  | S=c1oc(-c2ccc3c(c2)OCCO3)nn1CNc1ccc(Cl)c(Cl)c1 | 763 µM |  |  |
| 6.39 µM | 37.3 µM |  | Fc1ccccc1NCn1nc(-c2ccc3c(c2)OCCO3)oc1=S | 522 µM |  |  |
| 6.19 µM | 30.2 µM | 183 µM | Cc1c(C)c2c(c(C)c1O)CCC(C)(C(=O)O)O2 (stereo not given) [TROLOX] | 294 µM |  |  |
| 5.7 µM | 25.2 µM |  | Cc1ccc(NCn2nc(-c3ccc4c(c3)OCCO4)oc2=S)cc1 | 434 µM |  |  |
| 3.45 µM | 36.3 µM |  | Cc1ccccc1NCn1nc(-c2ccc3c(c2)OCCO3)oc1=S | 292 µM | Active | Active |
| 3.32 µM | 21.8 µM |  | Fc1cccc(F)c1NCn1nc(-c2ccc3c(c2)OCCO3)oc1=S | 268 µM | Active | Active |
| 2.92 µM | 19.6 µM | 110 µM | Fc1cc(NCn2nc(-c3ccc4c(c3)OCCO4)oc2=S)cc(F)c1F | 240 µM |  | Active |
